Published values of several laboratories.
Protocols differ between the studies behind these lines.
Read-out: cell growth or viability

SMILES | cell line | assay | setting | IC50
CC(C(=O)N1CCCCC1)c1cccc(C(OC(=O)N2CCCCC2)c2ccccc2)c1 (stereo not drawn) | FM3A | – | 48 h | 8 µM
CCCSc1ccc2nc(NC(=O)OC)[nH]c2c1 | GISTT1 | resazurin | 72 h | 0.3 µM
COc1cc([C@@H]2c3cc4c(cc3[C@H](O)[C@H]3COC(=O)[C@H]23)OCO4)cc(OC)c1OC | L6 | – | – | 4 ng/mL
CC(C)=CCOc1c2occc2cc2ccc(=O)oc12 | COLO 205 | MTT | 24 h | > 100 µM
COc1ccc2c(c1)NC(=O)CN2c1nc(C)nc(C)c1C | MDA-MB-453 | MTS | 72 h | 0.0043 µM
N.N.[Cl][Pt][Cl] | NCI-H460 | – | 48 h | 21.6 µM
COc1cc(C(=O)c2sc3c(OC)cccc3c2N)cc(OC)c1OC | L1210 | – | 48 h | 0.033 µM
COc1cc(C(=O)c2cc3c(-c4ccccc4)c(OC)ccc3o2)cc(OC)c1OC | L1210 | – | 48 h | > 50 µM
CC(C(=O)NCc1ccccc1)c1cccc(C(OC(=O)NCc2ccccc2)c2ccccc2)c1 (stereo not drawn) | L1210 | – | 48 h | 10 µM
C[C@@H]1C[C@H](O)[C@]2(O)O[C@@H]3C[C@@]4(C)[C@@H](CC[C@@H]5[C@@H]4CC[C@]4(C)[C@@H](C6=CC(=O)OC6)CC[C@]54O)C[C@H]3O[C@@H]2O1 | L6 | resazurin | 72 h | 7.63 µM
O=C1CCN(S(=O)(=O)c2ccc(F)cc2)CC(=O)c2ccccc2N1 | L6 | – | – | > 280 µM
CC(C(=O)NC1CCCCC1)c1cccc(C(OC(=O)NC2CCCCC2)c2ccccc2)c1 (stereo not drawn) | L1210 | – | 48 h | 9.6 µM
COc1ccc(/C=C\c2cc(OC)c(OC)c(OC)c2)cc1O | L1210 | – | 48 h | 0.0028 µM
CC(C(=O)N1CCCC1)c1cccc(C(OC(=O)N2CCCC2)c2ccccc2)c1 (stereo not drawn) | FM3A | – | 48 h | 35 µM
C[C@H]1O[C@@H](O[C@H]2[C@@H](O)C[C@H](O[C@H]3[C@@H](O)C[C@H](O[C@H]4CC[C@@]5(C)[C@H](CC[C@@H]6[C@@H]5CC[C@]5(C)[C@@H](C7=CC(=O)OC7)CC[C@]65O)C4)O[C@@H]3C)O[C@@H]2C)C[C@H](O)[C@@H]1O | GISTT1 | resazurin | 72 h | < 0.16 µM
COc1ccc2c(c1)NC(=O)CN2c1nc(Cl)nc2c1CCCC2 | MDA-MB-453 | MTS | 72 h | 0.256 µM
CC(C(=O)NC1CCCC1)c1cccc(C(OC(=O)NC2CCCC2)c2ccccc2)c1 (stereo not drawn) | FM3A | – | 48 h | 12 µM
C[C@@H]1C[C@@]2(NCCS2)[C@]2(O)O[C@@H]3C[C@@]4(C=O)[C@@H](CC[C@@H]5[C@@H]4CC[C@]4(C)[C@@H](C6=CC(=O)OC6)CC[C@]54O)C[C@H]3O[C@@H]2O1 | L6 | resazurin | 72 h | 2.74 µM
